Results reported in ChEMBL document CHEMBL1125409, “Synthesis and biological activity of acyclic analogues of 5,10-dideaza-5,6,7,8-tetrahydrofolic acid” (J Med Chem, 1992).

How the values were obtained:
[1] = test system: CCRF-CEM; experiment: Cytotoxicity against human lymphoblastic leukemic CCRF-CEM cell line was evaluated as the concentration required for 50% inhibition of the growth of the control value; format: functional, cell-based
Summary of the method: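 CCRF-CEM cells in RPMI 1640 with 10% dialyzed FBS, 16 mM HEPES and 8 mM MOPS, seeded at 4.8×10⁴ cells/well. Duplicate wells got graded concentrations diluted from a 4 mg/mL DMSO stock. After 72 h (95% air/5% CO₂), cells were counted on a Coulter counter. IC50 was taken from dose-response curves as 50% growth inhibition versus control.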

[2] = In vivo antitumor activity against 6C3HED tumor type after intraperitoneal administration of 400 mg/kg; format: functional; settings: ip
Summary of the method: (§1)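 6C3HED lymphosarcoma: 1–2 mm³ fragments implanted sc by trocar in the axilla of syngeneic C3H mice. Dosing ip twice daily for 8 days, starting 24 h after implant. One day after the last dose, tumor volume was taken as L(W²)/2 and compared with controls to give % inhibition. Deaths over group size were recorded.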

[3] = test system: Mus musculus; experiment: In vivo antitumor activity against 6C3HED tumor type was expressed as toxic deaths/total treated mice at 400 mg/kg dose; 2/10; format: ADME, organism-based; parameters: dose 400 mg/kg
[4] = test system: Mus musculus; experiment: In vivo antitumor activity against […] tumor type was expressed as toxic deaths/total treated mice at 100 mg/kg dose given once daily for 10 days; 1/10; format: ADME, organism-based; parameters: dose 100 mg/kg; settings: 240 h
[5] = test system: Mus musculus; experiment: In vivo antitumor activity against […] tumor type was expressed as toxic deaths/total treated mice at 200 mg/kg dose given once daily for 10 days; 0/10; format: ADME, organism-based; parameters: dose 200 mg/kg; settings: 240 h
[6] = test system: Mus musculus; experiment: In vivo antitumor activity against […] tumor type was expressed as toxic deaths/total treated mice at 50 mg/kg dose given once daily for 10 days; 2/10; format: ADME, organism-based; parameters: dose 50 mg/kg; settings: 240 h
[7] = In vivo antitumor activity against […] tumor type after intraperitoneal administration of 100 mg/kg dose given once daily for 10 days; format: functional; settings: ip, 240 h
Summary of the method: (§2)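 C3H mammary adenocarcinoma fragments (1–2 mm³) were trocar-implanted sc axillary in syngeneic C3H mice. Treatment was ip once daily for 10 days, beginning 24 h post-implant. Tumor width and length were measured one day after the final dose, with V = L(W²)/2. Growth inhibition was calculated against untreated controls, and toxicity/total was noted.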

[8] = In vivo antitumor activity against […] tumor type after intraperitoneal administration of 200 mg/kg dose given once daily for 10 days; format: functional; settings: ip, 240 h; summary of the method: as §2
[9] = In vivo antitumor activity against […] tumor type after intraperitoneal administration of 50 mg/kg dose given once daily for 10 days; format: functional; settings: ip, 240 h; summary of the method: as §2
[10] = test system: CCRF-CEM; experiment: Compound was evaluated for reversal of growth inhibition against human lymphoblastic leukemic CCRF-CEM cells at 0.46 uM concentration and with 300 uM of AICA; format: functional
[11] = test system: CCRF-CEM; experiment: Compound was evaluated for reversal of growth inhibition against human lymphoblastic leukemic CCRF-CEM cells at 0.46 uM concentration and with 5 uM of Thymidine; format: functional
[12] = In vivo antitumor activity against lymphosarcoma tumor type after intraperitoneal administration of 100 mg/kg dose given twice daily for 8 days; format: functional; settings: ip, 192 h; summary of the method: as §1
[13] = In vivo antitumor activity against lymphosarcoma tumor type after intraperitoneal administration of 200 mg/kg dose given twice daily for 8 days; format: functional; settings: ip, 192 h; summary of the method: as §1
[14] = In vivo antitumor activity against lymphosarcoma tumor type after intraperitoneal administration of 50 mg/kg dose given twice daily for 8 days; format: functional; settings: ip, 192 h; summary of the method: as §1
[15] = test system: Mus musculus; experiment: In vivo antitumor activity against lymphosarcoma tumor type was expressed as toxic deaths/total treated mice at 100 mg/kg dose given twice daily for 8 days; 0/9; format: ADME, organism-based; parameters: dose 100 mg/kg; settings: 192 h
[16] = test system: Mus musculus; experiment: In vivo antitumor activity against lymphosarcoma tumor type was expressed as toxic deaths/total treated mice at 50 mg/kg dose given twice daily for 8 days; 0/10; format: ADME, organism-based; parameters: dose 50 mg/kg; settings: 192 h
[17] = test system: CCRF-CEM; experiment: Compound was evaluated for reversal of growth inhibition against human lymphoblastic leukemic CCRF-CEM cells at 0.46 uM concentration and with 100 uM of hypoxanthine; format: functional
[18] = In vivo antitumor activity against C3H mammary tumor type after intraperitoneal administration of 400 mg/kg dose given once daily for 10 days; settings: ip, 240 h
[19] = test system: Mus musculus; experiment: In vivo antitumor activity against C3H mammary tumor type was expressed as toxic deaths/total treated mice at 400 mg/kg dose given once daily for 10 days; 2/10; settings: 240 h

Nc1nc(N)c(CCCCc2csc(C(=O)N[C@@H](CCC(=O)O)C(=O)O)c2)c(O)n1
IC50 [1]: 142 nM

Nc1nc2c(c(=O)[nH]1)C[C@@H](CCc1ccc(C(=O)N[C@@H](CCC(=O)O)C(=O)O)cc1)CN2 [LOMETREXOL]
IC50 [1]: 16 nM

Nc1nc(N)c(CCCCc2ccc(C(=O)N[C@@H](Cc3ccccc3)C(=O)O)cc2)c(O)n1
IC50 [1]: > 44500 nM

Nc1nc(N)c(CCCCCCCCCC(=O)N[C@@H](CCC(=O)O)C(=O)O)c(O)n1
IC50 [1]: > 47100 nM

Nc1nc(O)c(CCCCc2ccc(C(=O)N[C@@H](CCC(=O)O)C(=O)O)cc2)c(O)n1
IC50 [1]: 39800 nM

Nc1nc(N)c(CCCCc2ccc(C(=O)N[C@@H](CC(=O)O)C(=O)O)cc2)c(O)n1
IC50 [1]: > 48000 nM

Nc1nc(N)c(CCCCc2ccc(C(=O)N[C@@H](CCC(=O)O)C(=O)O)cc2)c(=O)[nH]1 [DIDEAZAACYCLOTETRAHYDROFOLIC ACID]
inhibition in vivo at 400 mg/kg [2]: 100%
Toxicity [3]: 2
Toxicity [4]: 1
Toxicity [5]: 0
Toxicity [6]: 2
inhibition in vivo at 100 mg/kg [7]: 37%
inhibition in vivo at 200 mg/kg [8]: 36%
inhibition in vivo at 50 mg/kg [9]: 17%
Inhibition [10]: 0%
Inhibition [11]: 80%
IC50 [1]: 132 nM
inhibition in vivo at 100 mg/kg [12]: 66%
inhibition in vivo at 200 mg/kg [13]: 92%
inhibition in vivo at 50 mg/kg [14]: 44%
Toxicity [15]: 0
Toxicity [16]: 0
Inhibition [17]: 0%
inhibition in vivo at 400 mg/kg [18]: 78%
Toxicity [19]: 2

Nc1nc(N)c(CCCCc2ccc(C(=O)N[C@@H](CCC(=O)O)C(=O)O)cc2)c(N)n1
IC50 [1]: 42 nM

Nc1nc(N)c(CCCNc2ccc(C(=O)N[C@@H](CCC(=O)O)C(=O)O)cc2)c(O)n1
Inhibition [10]: 55%
Inhibition [11]: 77%
IC50 [1]: 198 nM
Inhibition [17]: 0%

Nc1nc(N)c(CCCCc2ccc(C(=O)N[C@@H](CCC(=O)O)C(=O)O)s2)c(O)n1
IC50 [1]: 59 nM

Cc1nc(N)[nH]c(=O)c1CCCCc1ccc(C(=O)N[C@@H](CCC(=O)O)C(=O)O)cc1
IC50 [1]: 2330 nM
